Legend:
CDK7/Cyclin H/MNAT1 = CDK7/Cyclin H/MNAT1 (Homo sapiens, UniProt P50613); assay: Inhibition of recombinant full length His-tagged human CDK7/cyclin H/MNAT1 expressed in baculovirus expression system
[1] = target: Serine/threonine-protein kinase PLK1 (Homo sapiens) (UniProt P53350); assay: Binding affinity to wild-type human partial length PLK1 (A33 to F325 residues) expressed in mammalian expression system assessed as remaining unbound target protein level at 1000 nM by Kinomescan method relative to control
[2] = target: Testis-specific serine/threonine-protein kinase 3 (Homo sapiens) (UniProt Q96PN8); assay: Binding affinity to wild-type human full length TSSK3 (M1 to T268 residues) expressed in mammalian expression system assessed as remaining unbound target protein level at 1000 nM by Kinomescan method relative to control
Method in brief: (§1)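 KINOMEscan competition binding profile across a panel of 468 kinases and mutants, with the inhibitor tested at a single concentration of 1 μM. Binding is reported as percent of control, meaning signal relative to a DMSO control.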

[3] = target: Mitogen-activated protein kinase kinase kinase 5 (Homo sapiens) (UniProt Q99683); assay: Binding affinity to wild-type human partial length ASK1 (E648 to S964 residues) expressed in bacterial expression system assessed as remaining unbound target protein level at 1000 nM by Kinomescan method relative to control; method in brief: as §1
[4] = target: Mitogen-activated protein kinase 4 (Homo sapiens) (UniProt P31152); assay: Binding affinity to wild-type human partial length ERK4 (M1 to L365 residues) expressed in bacterial expression system assessed as remaining unbound target protein level at 1000 nM by Kinomescan method relative to control
Method in brief: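 KINOMEscan binding panel of 468 kinases/mutants. Inhibitor was tested at a single concentration of 1 μM. Binding is reported as percent of control, defined relative to a DMSO control.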

[5] = target: Megakaryocyte-associated tyrosine-protein kinase (Homo sapiens) (UniProt P42679); assay: Binding affinity to wild-type human full length CTK (M43 to P508 residues) expressed in mammalian expression system assessed as remaining unbound target protein level at 1000 nM by Kinomescan method relative to control
Method in brief: (§2)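 Single-point competition binding screen across a panel of 468 kinases and mutants, with the inhibitor at 1 μM. Binding is read out as percent of a DMSO control, and targets below 1 percent control were classed as strong binders.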

[6] = system: Leucine-rich repeat serine/threonine-protein kinase 2 (Homo sapiens), Q5S007 [G2019S]; assay: Binding affinity to human partial length LRRK2 G2019S mutant (H970 to E2527 residues) expressed in mammalian expression system assessed as remaining unbound target protein level at 1000 nM by Kinomescan method relative to control
Method in brief: (§3)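 KINOMEscan competition-binding profiling across the panel of 468 kinases and mutants, with inhibitor tested at 1 μM. Binding is expressed as percent of control, with DMSO as the reference control.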

[7] = system: Tyrosine-protein kinase ABL1 (Homo sapiens), P00519 [T315I]; assay: Binding affinity to human phosphorylated ABL1 T315I mutant (S229 to K512 residues) expressed in mammalian expression system assessed as remaining unbound target protein level at 1000 nM by Kinomescan method relative to control; method in brief: as §2
[8] = target: SRSF protein kinase 1 (Homo sapiens) (UniProt Q96SB4); assay: Binding affinity to wild-type human full length SRPK1 (M1 to S655 residues) expressed in bacterial expression system assessed as remaining unbound target protein level at 1000 nM by Kinomescan method relative to control; method in brief: as §1
[9] = target: Activin receptor type-2B (Homo sapiens) (UniProt Q13705); assay: Binding affinity to wild-type human ACVR2B (H169 to D504 residues) expressed in bacterial expression system assessed as remaining unbound target protein level at 1000 nM by Kinomescan method relative to control; method in brief: as §2
[10] = target: Serine/threonine-protein kinase Nek5 (Homo sapiens) (UniProt Q6P3R8); assay: Binding affinity to wild-type human partial length NEK5 (M1 to M279 residues) expressed in bacterial expression system assessed as remaining unbound target protein level at 1000 nM by Kinomescan method relative to control
[11] = target: Aurora kinase C (Homo sapiens) (UniProt Q9UQB9); assay: Binding affinity to wild-type human full length AURKC (M1 to S275 residues) expressed in bacterial expression system assessed as remaining unbound target protein level at 1000 nM by Kinomescan method relative to control; method in brief: as §2
[12] = target: Dual specificity protein kinase CLK4 (Homo sapiens) (UniProt Q9HAZ1); assay: Binding affinity to wild-type human partial length CLK4 (R135 to K481 residues) expressed in bacterial expression system assessed as remaining unbound target protein level at 1000 nM by Kinomescan method relative to control; method in brief: as §1
[13] = target: SRSF protein kinase 2 (Homo sapiens) (UniProt P78362); assay: Binding affinity to wild-type human full length SRPK2 (M1 to S686 residues) expressed in bacterial expression system assessed as remaining unbound target protein level at 1000 nM by Kinomescan method relative to control
Method in brief: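 Profiled in a KINOMEscan binding panel with the inhibitor at a single concentration of 1 μM. Binding to each kinase was read out as percent of control, relative to a DMSO control. Strong binders were defined as those with a percent control value below 1.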

U-937 = assay: Antiproliferative activity against human U937 cells after 72 hrs by Celltiter-Glo assay; format: functional; conditions: U-937, 72 h
Method in brief: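 Cells seeded at 3000/well in 96-well plates, exposed to serially diluted compound for 72 h at 37 °C, 5% CO2. Viability read by CellTiter-Glo luminescence and normalized to DMSO control. GI50 derived from curve fit, mean of three independent measurements. Culture media: DMEM/10% FBS for adherent lines; IMDM for MV4-11 and MEC-1/2; RPMI 1640 for suspension lines and CHL.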

[14] = system: Mast/stem cell growth factor receptor Kit (Homo sapiens), P10721 [V559D,T670I]; assay: Binding affinity to human partial length KIT V559D/T670I double mutant (Y545 to D952 residues) expressed in bacterial expression system assessed as remaining unbound target protein level at 1000 nM by Kinomescan method relative to control; method in brief: as §3
Homo sapiens = species: Homo sapiens; assay: Induction of apoptosis in human MEC1 cells assessed as decrease in MCL-1 level after 2 hrs by immunoblotting analysis; format: functional, cell-based
[15] = target: Cyclin-dependent kinase 1/cyclin B1 (Homo sapiens, UniProt P06493); assay: Inhibition of recombinant full length His-tagged human CDK1/CyclinB expressed in baculovirus expression system
[16] = system: Phosphatidylinositol 4,5-bisphosphate 3-kinase catalytic subunit alpha isoform (Homo sapiens), P42336 [M1043I]; assay: Binding affinity to human partial length PIK3CA M1043I mutant (R108 to N1068 residues) expressed in mammalian expression system assessed as remaining unbound target protein level at 1000 nM by Kinomescan method relative to control; method in brief: as §3
[17] = target: LIM domain kinase 2 (Homo sapiens) (UniProt P53671); assay: Binding affinity to wild-type human full length LIMK2 (M1 to P638 residues) expressed in bacterial expression system assessed as remaining unbound target protein level at 1000 nM by Kinomescan method relative to control; method in brief: as §2
Sequence of LIM domain kinase 2 (Homo sapiens) (P53671 whole entry, looked up, the tested form may be a part): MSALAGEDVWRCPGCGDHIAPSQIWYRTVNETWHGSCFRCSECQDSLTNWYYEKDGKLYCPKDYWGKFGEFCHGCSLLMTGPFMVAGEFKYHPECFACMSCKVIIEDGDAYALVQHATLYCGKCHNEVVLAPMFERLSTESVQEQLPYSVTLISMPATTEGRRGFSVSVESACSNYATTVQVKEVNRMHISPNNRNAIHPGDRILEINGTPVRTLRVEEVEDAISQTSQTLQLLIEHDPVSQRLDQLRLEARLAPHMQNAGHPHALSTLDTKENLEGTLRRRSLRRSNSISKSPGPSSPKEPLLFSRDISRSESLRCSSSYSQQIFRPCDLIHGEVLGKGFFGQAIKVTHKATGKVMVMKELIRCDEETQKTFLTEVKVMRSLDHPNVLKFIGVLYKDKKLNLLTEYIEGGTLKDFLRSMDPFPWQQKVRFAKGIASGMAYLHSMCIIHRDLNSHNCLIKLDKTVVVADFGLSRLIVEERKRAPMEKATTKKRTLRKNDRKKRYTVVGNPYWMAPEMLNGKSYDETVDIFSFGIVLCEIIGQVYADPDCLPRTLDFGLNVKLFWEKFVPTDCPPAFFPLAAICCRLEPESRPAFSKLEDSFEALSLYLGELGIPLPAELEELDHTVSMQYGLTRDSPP

Sequence of Serine/threonine-protein kinase PLK1 (Homo sapiens) (P53350 whole entry, the tested form may be a part): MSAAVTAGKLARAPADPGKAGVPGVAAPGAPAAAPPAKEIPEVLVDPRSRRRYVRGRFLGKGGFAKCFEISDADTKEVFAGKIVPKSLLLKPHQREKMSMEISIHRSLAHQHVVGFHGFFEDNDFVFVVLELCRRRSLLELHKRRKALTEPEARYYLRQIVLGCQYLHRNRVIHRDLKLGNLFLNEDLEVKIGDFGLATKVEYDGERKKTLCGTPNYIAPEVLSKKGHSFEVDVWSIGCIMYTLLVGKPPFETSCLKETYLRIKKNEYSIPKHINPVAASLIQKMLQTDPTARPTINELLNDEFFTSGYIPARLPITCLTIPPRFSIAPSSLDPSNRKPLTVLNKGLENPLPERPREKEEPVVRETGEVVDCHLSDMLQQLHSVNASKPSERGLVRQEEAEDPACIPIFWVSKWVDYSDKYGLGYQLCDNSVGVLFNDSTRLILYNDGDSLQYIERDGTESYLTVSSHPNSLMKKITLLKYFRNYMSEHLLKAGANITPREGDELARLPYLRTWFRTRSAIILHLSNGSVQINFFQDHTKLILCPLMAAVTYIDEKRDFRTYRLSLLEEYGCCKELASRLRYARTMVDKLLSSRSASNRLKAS
Sequence of Mitogen-activated protein kinase kinase kinase 5 (Homo sapiens) (Q99683 whole entry, the tested form may be a part): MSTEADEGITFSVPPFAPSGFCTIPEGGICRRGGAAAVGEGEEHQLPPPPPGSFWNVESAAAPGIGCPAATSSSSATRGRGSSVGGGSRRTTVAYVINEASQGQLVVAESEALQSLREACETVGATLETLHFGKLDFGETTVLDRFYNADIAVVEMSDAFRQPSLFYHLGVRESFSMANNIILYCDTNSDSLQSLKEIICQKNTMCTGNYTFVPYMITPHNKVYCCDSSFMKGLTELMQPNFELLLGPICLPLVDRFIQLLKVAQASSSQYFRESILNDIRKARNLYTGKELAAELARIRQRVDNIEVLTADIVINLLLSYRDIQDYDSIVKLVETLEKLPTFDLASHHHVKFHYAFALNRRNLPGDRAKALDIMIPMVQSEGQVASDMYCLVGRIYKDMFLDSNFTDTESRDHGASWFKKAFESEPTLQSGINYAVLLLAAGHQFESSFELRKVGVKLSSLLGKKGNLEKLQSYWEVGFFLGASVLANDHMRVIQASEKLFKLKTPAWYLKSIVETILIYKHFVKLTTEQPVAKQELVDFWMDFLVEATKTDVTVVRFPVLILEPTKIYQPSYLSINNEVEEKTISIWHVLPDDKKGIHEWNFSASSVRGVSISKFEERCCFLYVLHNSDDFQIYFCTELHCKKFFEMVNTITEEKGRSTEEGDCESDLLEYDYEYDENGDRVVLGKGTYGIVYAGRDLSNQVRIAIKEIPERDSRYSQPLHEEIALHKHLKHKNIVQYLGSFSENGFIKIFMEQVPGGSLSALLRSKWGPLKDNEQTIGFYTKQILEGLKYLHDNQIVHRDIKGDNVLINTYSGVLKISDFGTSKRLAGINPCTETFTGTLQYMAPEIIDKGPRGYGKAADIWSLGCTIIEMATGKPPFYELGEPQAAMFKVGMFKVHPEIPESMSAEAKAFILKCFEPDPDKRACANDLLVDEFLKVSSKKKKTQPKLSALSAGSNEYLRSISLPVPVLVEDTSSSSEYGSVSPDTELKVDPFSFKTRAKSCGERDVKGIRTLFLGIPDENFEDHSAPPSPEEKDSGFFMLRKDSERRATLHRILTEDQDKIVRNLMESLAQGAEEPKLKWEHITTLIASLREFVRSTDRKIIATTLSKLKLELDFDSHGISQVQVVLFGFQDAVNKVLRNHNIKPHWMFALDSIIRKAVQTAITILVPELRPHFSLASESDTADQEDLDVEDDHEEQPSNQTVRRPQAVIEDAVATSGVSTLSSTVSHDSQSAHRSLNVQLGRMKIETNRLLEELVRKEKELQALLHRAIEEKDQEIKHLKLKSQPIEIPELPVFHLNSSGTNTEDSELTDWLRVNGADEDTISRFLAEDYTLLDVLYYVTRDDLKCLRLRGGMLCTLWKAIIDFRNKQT
Sequence of Serine/threonine-protein kinase Nek5 (Homo sapiens) (Q6P3R8 whole entry, the tested form may be a part): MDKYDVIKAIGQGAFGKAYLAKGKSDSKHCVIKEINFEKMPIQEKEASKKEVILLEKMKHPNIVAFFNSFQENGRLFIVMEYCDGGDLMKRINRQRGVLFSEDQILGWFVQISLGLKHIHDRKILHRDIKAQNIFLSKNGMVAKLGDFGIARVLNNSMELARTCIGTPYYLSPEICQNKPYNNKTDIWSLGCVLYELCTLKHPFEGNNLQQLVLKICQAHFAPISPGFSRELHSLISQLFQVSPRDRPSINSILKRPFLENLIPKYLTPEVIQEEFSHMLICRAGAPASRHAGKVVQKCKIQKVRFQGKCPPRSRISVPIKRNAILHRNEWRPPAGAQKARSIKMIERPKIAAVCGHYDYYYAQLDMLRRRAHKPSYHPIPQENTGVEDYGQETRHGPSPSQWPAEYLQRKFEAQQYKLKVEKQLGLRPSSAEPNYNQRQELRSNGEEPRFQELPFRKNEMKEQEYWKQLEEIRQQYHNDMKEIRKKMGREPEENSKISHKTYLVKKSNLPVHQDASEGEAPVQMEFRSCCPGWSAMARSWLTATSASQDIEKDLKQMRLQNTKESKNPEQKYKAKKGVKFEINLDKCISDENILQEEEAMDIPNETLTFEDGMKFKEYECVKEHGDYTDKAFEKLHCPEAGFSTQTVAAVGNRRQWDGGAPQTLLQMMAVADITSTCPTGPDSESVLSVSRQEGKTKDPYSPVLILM
Sequence of SRSF protein kinase 2 (Homo sapiens) (P78362 whole entry, looked up, the tested form may be a part): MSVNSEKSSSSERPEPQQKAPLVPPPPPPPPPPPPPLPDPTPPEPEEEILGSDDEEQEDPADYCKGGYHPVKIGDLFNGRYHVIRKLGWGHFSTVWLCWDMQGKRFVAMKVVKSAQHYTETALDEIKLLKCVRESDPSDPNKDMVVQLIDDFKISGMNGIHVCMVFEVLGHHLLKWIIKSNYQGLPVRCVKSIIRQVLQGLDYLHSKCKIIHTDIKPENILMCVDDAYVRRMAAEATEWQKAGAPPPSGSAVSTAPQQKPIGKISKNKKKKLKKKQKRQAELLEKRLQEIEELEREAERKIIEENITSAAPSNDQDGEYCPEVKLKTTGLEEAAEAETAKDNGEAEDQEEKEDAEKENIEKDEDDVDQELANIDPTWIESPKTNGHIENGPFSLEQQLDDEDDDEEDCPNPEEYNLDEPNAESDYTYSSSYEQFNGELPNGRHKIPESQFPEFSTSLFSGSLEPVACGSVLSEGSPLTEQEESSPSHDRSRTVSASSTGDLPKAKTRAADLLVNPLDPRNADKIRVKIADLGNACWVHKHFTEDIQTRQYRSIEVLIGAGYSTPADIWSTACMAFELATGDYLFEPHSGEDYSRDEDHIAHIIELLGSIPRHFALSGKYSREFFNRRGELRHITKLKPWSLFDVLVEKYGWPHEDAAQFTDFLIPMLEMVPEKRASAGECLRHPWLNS
Sequence of SRSF protein kinase 1 (Homo sapiens) (Q96SB4 whole entry, the tested form may be a part): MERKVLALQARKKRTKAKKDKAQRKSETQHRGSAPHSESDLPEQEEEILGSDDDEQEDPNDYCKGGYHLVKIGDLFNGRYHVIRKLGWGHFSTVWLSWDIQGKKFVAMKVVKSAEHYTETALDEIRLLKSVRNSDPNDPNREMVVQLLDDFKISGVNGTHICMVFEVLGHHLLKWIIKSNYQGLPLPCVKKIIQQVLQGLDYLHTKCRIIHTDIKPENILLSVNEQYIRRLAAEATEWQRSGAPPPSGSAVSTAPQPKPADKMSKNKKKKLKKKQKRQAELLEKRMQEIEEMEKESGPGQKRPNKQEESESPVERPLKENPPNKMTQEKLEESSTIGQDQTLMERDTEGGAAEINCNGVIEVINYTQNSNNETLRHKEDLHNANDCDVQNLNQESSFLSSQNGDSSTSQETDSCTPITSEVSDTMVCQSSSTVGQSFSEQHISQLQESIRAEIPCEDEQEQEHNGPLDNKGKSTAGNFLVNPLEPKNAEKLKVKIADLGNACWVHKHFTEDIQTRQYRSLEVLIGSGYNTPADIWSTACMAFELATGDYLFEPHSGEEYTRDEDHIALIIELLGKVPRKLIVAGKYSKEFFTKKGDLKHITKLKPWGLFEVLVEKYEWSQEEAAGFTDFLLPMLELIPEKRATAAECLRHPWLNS
Sequence of Testis-specific serine/threonine-protein kinase 3 (Homo sapiens) (Q96PN8 whole entry, the tested form may be a part): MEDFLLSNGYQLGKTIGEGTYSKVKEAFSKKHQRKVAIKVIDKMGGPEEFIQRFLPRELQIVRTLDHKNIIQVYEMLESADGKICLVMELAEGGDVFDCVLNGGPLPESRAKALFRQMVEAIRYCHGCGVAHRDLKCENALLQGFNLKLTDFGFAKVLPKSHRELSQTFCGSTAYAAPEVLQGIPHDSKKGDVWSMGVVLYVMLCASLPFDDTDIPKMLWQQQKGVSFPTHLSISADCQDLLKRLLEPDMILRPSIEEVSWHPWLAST

**Q.** `COCCN[C@H]1CC[C@H](Nc2cc(-c3csc(NCC4(C#N)CCOCC4)n3)c(Cl)cn2)CC1` was tested. Which IC50 (CDK7/Cyclin H/MNAT1) did it give?
**A.** Its IC50 is 1.72 µM.

**Q.** What about the Activity [1] of the same compound?
**A.** The Activity was 75%.

**Q.** And the Activity [2]?
**A.** Its Activity is 99%.

**Q.** What about the Activity [3] of the same compound?
**A.** The Activity was 77%.

**Q.** What about the Activity [4] of the same compound?
**A.** The Activity was 99%.

**Q.** And the Activity [5]?
**A.** Its Activity is 96%.

**Q.** What about the Activity [6] of the same compound?
**A.** Its Activity is 94%.

**Q.** What about the Activity [7] of the same compound?
**A.** Its Activity is 95%.

**Q.** And the Activity [8]?
**A.** The Activity was 66%.

**Q.** What about the Activity [9] of the same compound?
**A.** The Activity was 98%.

**Q.** And the Activity [10]?
**A.** The Activity was 90%.

**Q.** What about the Activity [11] of the same compound?
**A.** The Activity was 100%.

**Q.** What about the Activity [12] of the same compound?
**A.** Its Activity is 9.2%.

**Q.** What about the Activity [13] of the same compound?
**A.** The Activity was 100%.

**Q.** And the GI50 (U-937)?
**A.** Its GI50 is 0.002 µM.

**Q.** And the Activity [14]?
**A.** The Activity was 89%.

**Q.** What about the Activity (Homo sapiens) of the same compound?
**A.** The Activity was “Dose-dependent effect”.

**Q.** What about the IC50 [15] of the same compound?
**A.** The IC50 was 1.34 µM.

**Q.** And the Activity [16]?
**A.** Its Activity is 95%.

**Q.** What about the Activity [17] of the same compound?
**A.** Its Activity is 76%.

— ChEMBL document CHEMBL4261600 (Eur J Med Chem, 2018)
